# Only some compounds are listed: those with a hit (about 2.9% of all), similar ones and a draw of the others.
# PRMT1 FP inh: blocks human protein arginine methyltransferase 1; Q99873; recombinant PRMT1, activity-based probe fluorescence polarization; inhibition, % at 2.79 µM; hit rate 1.3% among 370,000;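 active = inhibition above about 21% made by adding two undisclosed values, limit read from the data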
# ABHD4 inh: ABHD4 (mouse) inhibition, primary FP screen; inhibition, % at 8.92 µM; Q8VD66; AID 720543; purified mABHD4, FP-Rh probe fluorescence polarization; hit rate 0.54% among 370,000;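 active = inhibition exceeding the mean over every tested compound plus 3 SD, cut at about 30% in these data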;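 also: 0% = plate median of compound wells and 100% = S159A mutant with DMSO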
#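 Test system: mABHD4 protein | Buffer or medium: HEPES pH 7.0 buffer, 150 mM NaCl, 0.01% Pluronic F-127 | Probe or stimulus: FP-Rh fluorescent activity-based probe, added after compound pre-incubation | Timing: Pre-incubation 45 min, probe exposure 60 min, at 25 °C | Technique: Fluorescence polarization, excitation 525 nm, emission 598 nm, BODIPY TMR filters | Repeats: Single well per compound (singlicate)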
# SIAE inh: inhibitors of human sialic acid acetylesterase SIAE; SIAE FP-Rh probe binding, fluorescence polarization; AID 1053197; Q9HAT2; hit rate 0.69% among 370,000; inhibition, % at 9.66 µM;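 active = inhibition above a cutoff: mean of compounds within the control limits plus 3 SD of those, cut at about 17% in these data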;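 also: 0% = plate median of compound wells and 100% = probe without SIAE protein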
# HTRA1 inh: HTRA1 (human) protease inhibition; recombinant HTRA1, FP-rhodamine activity-based probe, fluorescence polarization; inhibition, % at 5.96 µM; hit rate 0.5% among 340,000; AID 504803; in the data active = inhibition above about 36%;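 also: 0% = enzyme with DMSO and 100% = wells lacking enzyme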
# Target sequence (Q92743 whole entry, looked up): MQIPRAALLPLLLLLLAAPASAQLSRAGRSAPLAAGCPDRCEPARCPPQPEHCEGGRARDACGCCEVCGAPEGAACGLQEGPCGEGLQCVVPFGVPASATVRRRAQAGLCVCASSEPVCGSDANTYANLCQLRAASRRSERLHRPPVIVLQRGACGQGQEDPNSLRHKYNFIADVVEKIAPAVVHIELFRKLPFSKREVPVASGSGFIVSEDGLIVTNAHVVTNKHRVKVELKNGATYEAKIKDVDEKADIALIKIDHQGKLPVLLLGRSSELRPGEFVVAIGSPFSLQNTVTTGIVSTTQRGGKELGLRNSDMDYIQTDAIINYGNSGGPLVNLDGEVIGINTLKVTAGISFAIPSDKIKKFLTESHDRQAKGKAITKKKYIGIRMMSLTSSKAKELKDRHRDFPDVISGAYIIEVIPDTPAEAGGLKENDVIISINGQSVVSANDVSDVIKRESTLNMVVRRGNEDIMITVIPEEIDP
# PAD4 inh: inhibitors of human PAD4; inhibition, % at 6.36 µM; recombinant PAD4, RCA probe fluorescence polarization; AID 485272; hit rate 0.41% among 330,000;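 active = percent inhibition above a cutoff equal to the mean of all tested compounds plus 3 SD, cut at about 15% in these data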;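 also: 0% = PAD4 with RCA probe and DMSO and 100% = probe without PAD4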
# TCR CD3 inh: blocks the human TCR-CD3 interaction; TAMRA-labeled TCR probe fluorescence, biochemical; inhibition, % at 9.4 µM; hit rate 0.37% among 360,000; AID 651800; in the data active = inhibition above about 19%;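 also: recombinant mutant TCR 2C K166C tagged with TAMRA read by polarization; 0% = receptor in buffer alone and 100% = receptor with positive control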
# SIAE confirm: confirmation of human SIAE inhibitors. shares compounds with SIAE inh. SIAE FP-Rh activity-based probe, fluorescence polarization. inhibition, % at 9.66 µM. hit rate 13% among 2,300. AID 1117263;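 active = mean inhibition of the replicates above the hit cutoff set in the primary screen, cut at about 17% in these data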;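 also: 0% = SIAE with DMSO and probe and 100% = probe without SIAE; inhibitors lower polarization as more probe stays unbound to SIAE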
# Starred values were filed as active, the others as inactive; . = not tested or not shown.
SMILES,PRMT1 FP inh,ABHD4 inh,SIAE inh,HTRA1 inh,PAD4 inh,TCR CD3 inh,SIAE confirm
O=C(/C=C/c1ccccc1)N1CCN(CC(O)COc2ccccc2)CC1 (centres undefined),0.8,1.9,19.3*,-7.7,-4.6,0.1,-0.2
O=C(NNc1cccc(Cl)n1)Nc1ccc(Cl)cc1,1.3,-5.3,8.8,-14.6,-2.0,1.0,.
COc1cc(/C=C/C(=O)OCC(=O)N2CCc3ccccc3C2)ccc1O,-0.7,3.5,21.2*,1.4,-8.7,3.8,0.7
Cc1cc(C)cc(N/C(N)=N/c2nc(C)cc(C)n2)c1,-2.4,4.7,22.6*,0.6,0.9,4.5,1.9
Cc1ccc(C2=CC(=O)C[C@H](c3ccc(Cl)cc3)C2)cc1,.,.,.,-37.3,-0.2,.,.
C[C@@H]1CCCCO[C@@H](CN(C)Cc2ccc(C(F)(F)F)cc2)[C@@H](C)CN([C@H](C)CO)C(=O)c2cc(N(C)C)ccc2O1,1.8,13.2,21.6*,4.4,.,0.4,6.0
O=C(CNc1ccc2ccccc2c1)N/N=C/c1ccc(OC(=O)/C=C/c2ccco2)cc1,9.8,-6.5,21.7*,8.4,3.5,-2.8,13.7
COC(=O)Nc1ccc(S(=O)(=O)N2CCCC(C(=O)O)C2)cc1 (centres undefined),2.0,-1.2,19.1*,0.6,-3.3,-4.2,5.1
Cc1ccc(Nc2nc(N/N=C/c3c[nH]c4ccccc34)nc(N3CCOCC3)n2)cc1,2.3,11.2,28.4*,25.0,1.2,-4.9,8.7
O=C(Nc1ccc(Nc2ccccc2)cc1)c1ccc(Cl)cc1[N+](=O)[O-],7.5,8.1,21.0*,.,-5.6,-8.0,5.4
Cc1ccc(N(CC(=O)NC2CCCC2)C(=O)CCC(=O)Nc2nccs2)cc1C,-1.2,2.2,17.9*,5.3,1.0,5.8,1.3
O=C1CCCN1c1ccc(S(=O)(=O)N2CCN(c3ccccc3)CC2)cc1,-1.1,-2.4,1.7,-4.6,-2.7,-3.6,.
Cc1nccn1-c1ccc(NC(=O)[C@@H](Cc2ccccc2)NC(=O)[C@H]2O[C@@H](n3ccc(=O)[nH]c3=O)[C@H](O)[C@@H]2O)cc1,-6.4,-18.7,54.4*,.,.,3.9,43.8*
O=S1(=O)c2ccc(N3CCN(Cc4ccccc4F)CC3)cc2Oc2ccccc2CN1Cc1cn(Cc2ccc(C(F)(F)F)cc2)nn1,0.6,-5.4,-0.7,.,.,.,.
Cc1ccccc1NS(=O)(=O)c1ccc(C(=O)NCCCN2CCOCC2)cc1,-2.4,-2.3,-4.4,-3.1,-4.5,-11.8,.
Cc1cc(-c2csc(NC(=O)c3ccc(=O)[nH]c3)n2)c(C)n1Cc1ccccc1,9.7,-5.9,25.9*,18.5,-7.4,1.1,-0.5
S=C(NCc1ccc2[nH]c3c(c2c1)CCCC3)Nc1ccccc1,0.6,13.9,23.4*,17.4,-0.6,1.1,8.9
COC(=O)C1CN(CCc2ccccc2)CCS(=O)(=O)N1Cc1ccccc1F (centres undefined),-10.2,3.0,-4.3,.,.,.,.
CC(C)(C)C(=O)OC12CCCN(C1)/C(=C/c1ccc(C#N)cc1)C2 (centres undefined),-5.7,3.7,38.6*,.,.,.,0.5
COc1ccc(/C=C2/C(=O)ON=C2C)cc1Cl,0.7,4.2,21.6*,4.5,-3.0,-2.4,4.1
C=CCN1[C@H](CC(C)C)COc2cccc(N3CCSCC3)c2S1(=O)=O,5.0,-10.5,4.3,.,.,.,.
COc1ccc(C(NC(C)=O)c2nccc3cc(OC)c(OC)cc23)cc1OC (centres undefined),3.5,-12.2,6.3,-8.0,.,-7.4,.
COc1ccc(CCNC(=O)CSc2ccccc2)cc1OC,-0.5,-2.6,7.2,-1.6,1.1,-0.9,.
NC(=O)C1CCN(c2ncc(Br)s2)CC1,21.6*,27.1,21.3*,.,.,.,3.6
Cc1ccc(C)c2c1c1ccccc1n2C,0.5,-6.3,-0.1,-0.5,5.2,3.1,.
SMILES,PRMT1 FP inh,ABHD4 inh,SIAE inh,HTRA1 inh,PAD4 inh,TCR CD3 inh,SIAE confirm
COC(=O)[C@]12C[C@H](CC(=O)N3CCOCC3)C(=O)N(CCc3ccc(OC)c(OC)c3)C1=C[C@H](C1CCCC1)O[C@@H]2C,-5.6,4.7,2.5,.,.,.,.
Cc1c(N=C/C=C/c2ccccc2)c(=O)n(-c2ccccc2)n1C,0.4,8.7,2.9,-0.7,-2.6,-2.5,.
Cc1cc(=O)[nH]c(SCC(=O)Nc2cccc(Cl)c2F)n1,-2.2,-0.7,-0.6,.,.,.,.
COC(=O)[C@]12C[C@H](CC(=O)NCc3ccc(C)o3)C(=O)N(Cc3ccco3)C1=C[C@H](C(C)(C)C)O[C@@H]2C,11.6,-13.1,-0.5,.,.,.,.
COc1cc(OC)c(NC(=O)c2ccccc2F)cc1Cl,0.1,1.7,-1.8,-0.7,-5.4,5.0,.
Cc1cccc(C(=O)N[C@H]2CC[C@@]34CCCN3C(=O)CCC[C@H]4[C@H]2C)c1,-5.5,4.4,2.2,.,.,.,.
COc1cc(NC(=O)C2CCN(c3nnc(-n4cccc4)s3)CC2)cc(OC)c1,-1.8,-8.8,-3.7,.,.,.,.
O=S(=O)(c1ccc(-c2csc(=Nc3ccccc3)n2CCCN2CCOCC2)cc1)N1CCOCC1,-0.9,-12.9,-3.6,4.3,0.4,-4.9,.
CCOc1ccc(C(=O)N/N=C(/C)C2C(=O)c3ccccc3C2=O)cc1,-0.9,10.4,3.7,10.1,-9.7,9.1,.
Cc1ccc(-n2c(SCc3cc(=O)n4ccsc4n3)nnc2-c2cccnc2)c(C)c1,-2.4,-0.1,17.3*,8.1,2.5,5.6,-2.9
C#CCNC(=O)C[C@H]1C(=O)N(Cc2ccc(OC)cc2)C2=CCCC[C@@]21C(=O)OCC,-1.6,0.7,-10.0,.,.,.,.
CN(c1ccc(NC(=O)Cc2cn(C)c3ccccc23)cc1)c1ccccn1,10.1,3.5,28.5*,.,.,-6.6,28.8*
Nc1[nH]c(C(=O)c2ccccc2)c(-c2ccccn2)c1C(=O)c1c[nH]c2ccccc12,0.9,14.2,1.1,.,.,3.0,.
COc1cc(NC(=O)c2cc3ccccc3cc2O)c(OC)cc1Cl,2.0,6.6,18.3*,-8.2,-4.4,-4.5,5.7
COc1ccc(C2C(C(=O)Nc3cc(Cl)ccc3F)CCC(=O)N2c2ccc(OC)cc2)cc1 (centres undefined),0.7,1.1,-1.2,.,.,.,.
C=C(C)c1cccc(C(C)(C)NC(=O)Nc2ccc3[nH]c(=O)[nH]c3c2)c1,0.1,3.4,18.5*,5.1,-0.5,1.4,2.6
Cc1cc(/C([O-])=C(/C(=S)Nc2ccc(F)cc2)[n+]2ccccc2)c(C)n1Cc1ccccc1Cl,-1.9,7.1,21.8*,12.1,-5.0,-1.8,-1.8
Cc1ccc(/C=C/C(=O)NCc2ccco2)o1,12.6,8.8,-5.7,.,-2.3,8.9,.
COc1ccc(NC(=O)NNC(=O)COc2ccc3ccccc3c2)cc1,-1.2,1.2,17.6*,-3.1,-6.2,-1.9,-3.8
C/C(=N\NC(=O)c1ccc([N+](=O)[O-])cc1)c1cc2ccccc2oc1=O,-1.4,8.8,17.3*,5.8,-10.2,6.4,7.0
CN1C(=O)/C(=C/c2ccc(-c3ccccc3[N+](=O)[O-])o2)SC1=Nc1ccc(Cl)c(C(=O)O)c1,11.1,17.1,19.0*,10.3,11.5,7.6,15.4
CCOC(=O)C1=C(C)N=c2s/c(=C/c3ccc(OCC(=O)O)cc3)c(=O)n2C1c1ccc(SC)cc1 (centres undefined),.,.,.,-87.1,.,.,.
CN(c1ccc(NC(=O)CCc2c[nH]c3ccccc23)cc1)c1ccccn1,-0.4,-1.1,27.1*,.,.,-2.7,22.1*
